Assay results as given in ChEMBL document CHEMBL5030529, “Rationally Modified Antimicrobial Peptides from the N-Terminal Domain of Human RNase 3 Show Exceptional Serum Stability” (J Med Chem, 2021).
Values after ≈ are worked out from the molar mass of the structure shown. Active and inactive are the calls of the source. No cut-off for these calls is given here. Square brackets hold non-standard residues; d marks the D form. Peptide text beside a SMILES is read from it. Orn = NCCC[C@H](N)C(=O)O

Experiments:
Pseudomonas sp. = test: Antimicrobial activity against Pseudomonas sp assessed as bacterial growth inhibition incubated in presence of serum for 24 hrs; assay type: functional
Outline: (§1)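 Broth microdilution in polypropylene plates in Mueller-Hinton medium, inoculum 5 × 10^5 CFU/mL, 37 °C for 24 h. […] MIC is the lowest peptide concentration with no growth. Values are the mean of three independent studies.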

[1] = Retention time of the compound by HPLC analysis; assay type: physicochemical
Outline: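 Analytical RP-HPLC on a C18 column (4.6 × 50 mm, 3 μm) with a linear gradient of 0–60% acetonitrile (0.036% TFA) into water (0.045% TFA) over 15 min. Flow was 1 mL/min with UV detection at 220 nm.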

[2] = Stability in human serum assessed as half life by LC-MS analysis; assay type: ADME, cell-free
Outline: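 1 mM peptide stocks in water were mixed 1:1 (v/v) with human serum. Aliquots were taken at set times and digestion was stopped by acetonitrile precipitation. Serum proteins were removed by centrifugation, and intact peptide and fragments in the supernatant were analysed by LC–MS. Half-life values are the mean of three independent studies.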

[3] = Hemolytic activity in horse RBC assessed as hemolysis at 250 uM relative to control; assay type: ADME, tissue-based, Equus caballus; settings: erythrocyte
Outline: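 Horse erythrocytes were diluted 10-fold in PBS and washed by three spins at 800g. They were incubated with peptides for 4 h at 37 °C, and supernatant absorbance was read at 540 nm. Percent hemolysis is relative to total lysis with 1% Triton X-100. Values are the mean of three independent studies.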

MRC5 = test: Cytotoxicity against human MRC5 cells assessed as cell growth inhibition measured after 4 hrs by MTT assay; assay type: cell-based; settings: MRC5, 4 h
Outline: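 MRC-5 fibroblasts were grown in MEMα with 10% FBS, seeded at 3 × 10^4 cells/well and left overnight to adhere. Cells were exposed to two-fold peptide serial dilutions for 4 h, then given medium with MTT at 0.4 mg/mL for 150 min. Formazan was dissolved in DMSO and read at 600 nm. Values are the mean of three independent studies.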

Acinetobacter baumannii [4] = test: Antimicrobial activity against Acinetobacter baumannii assessed as bacterial growth inhibition incubated for 24 hrs
Salmonella enterica = test: Antimicrobial activity against Salmonella enterica assessed as bacterial growth inhibition incubated in presence of serum for 24 hrs; assay type: functional; outline: as §1
Escherichia coli [5] = test: Antimicrobial activity against Escherichia coli assessed as bacterial growth inhibition incubated for 24 hrs
Shigella flexneri = test: Antimicrobial activity against Shigella flexneri assessed as bacterial growth inhibition incubated in presence of serum for 24 hrs; assay type: functional; outline: as §1
Acinetobacter baumannii [6] = test: Antimicrobial activity against clinical isolate Acinetobacter baumannii 3878 assessed as bacterial growth inhibition incubated in presence of serum for 24 hrs; assay type: functional; outline: as §1
Cell membrane [7] = test: Induction of membrane depolarization in Escherichia coli at 0.4 uM incubated 20 to 30 mins under dark by Eclipse fluorescence spectrometry; assay type: subcellular; settings: time 20-30 min
Outline: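 Exponential-phase E. coli (OD 0.2–0.4) was washed in 5 mM HEPES, 20 mM glucose, 100 mM KCl, pH 7.2, and resuspended to OD 0.05. DiSC3(5) was added at 0.4 μM final and equilibrated in the dark for 20–30 min to a stable baseline. Peptide was then added and dye release was followed by fluorescence at ex 625 nm / em 666 nm.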

Acinetobacter baumannii [8] = test: Antimicrobial activity against clinical isolate Acinetobacter baumannii 3862 assessed as bacterial growth inhibition incubated in presence of serum for 24 hrs; assay type: functional; outline: as §1
Salmonella typhimurium [9] = test: Antimicrobial activity against clinical isolate Salmonella typhimurium 324 assessed as bacterial growth inhibition incubated in presence of serum for 24 hrs; assay type: functional, Salmonella enterica subsp. enterica serovar Typhimurium; settings: Salmonella enterica; outline: as §1
Acinetobacter baumannii [10] = test: Antimicrobial activity against clinical isolate Acinetobacter baumannii 3880 assessed as bacterial growth inhibition incubated in presence of serum for 24 hrs; assay type: functional; outline: as §1
Pseudomonas aeruginosa [11] = test: Antimicrobial activity against clinical isolate Pseudomonas aeruginosa 827651 assessed as bacterial growth inhibition incubated in presence of serum for 24 hrs; assay type: functional; outline: as §1
Escherichia coli [12] = test: Antimicrobial activity against clinical isolate Escherichia coli 116878 assessed as bacterial growth inhibition incubated in presence of serum for 24 hrs; assay type: functional; outline: as §1
Cell membrane [13] = test: Induction of membrane damage in Escherichia coli assessed as loss of membrane integrity by measuring blebs at 10 uM incubated for 2 hrs by Electron scanning microscopy; assay type: subcellular
Outline: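 E. coli was grown in LB at 37 °C to OD600 0.4 and exposed to 10 μM peptide for 2 h at room temperature. Cells were collected on 0.1 μm filters, fixed in 2.5% glutaraldehyde in cacodylate buffer pH 7.4 and post-fixed in 1% OsO4. Samples were dehydrated in ethanol, coated with gold–palladium and imaged at 15 kV.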

Acinetobacter baumannii [14] = test: Antimicrobial activity against clinical isolate Acinetobacter baumannii 3879 assessed as bacterial growth inhibition incubated in presence of serum for 24 hrs; assay type: functional; outline: as §1
Escherichia coli [15] = test: Antimicrobial activity against clinical isolate Escherichia coli cf073 assessed as bacterial growth inhibition incubated in presence of serum for 24 hrs; assay type: functional; outline: as §1
Salmonella typhimurium [16] = test: Antimicrobial activity against clinical isolate Salmonella typhimurium 365 assessed as bacterial growth inhibition incubated in presence of serum for 24 hrs; assay type: functional, Salmonella enterica subsp. enterica serovar Typhimurium; settings: Salmonella enterica; outline: as §1
Pseudomonas aeruginosa [17] = test: Antimicrobial activity against clinical isolate Pseudomonas aeruginosa 827632 assessed as bacterial growth inhibition incubated in presence of serum for 24 hrs; assay type: functional; outline: as §1

Structure (SMILES): CC[C@H](C)[C@H](NC(=O)[C@H](C)NC(=O)[C@H](CCCN)NC(=O)[C@H](CCSC)NC(=O)[C@H](C)NC(=O)[C@@H](NC(=O)[C@@H](NC(=O)[C@H](CCCN)NC(=O)[C@@H]1CCCN1C(=O)[C@H](CO)NC(=O)[C@@H](NC(=O)[C@H](Cc1c[nH]cn1)NC(=O)[C@H](CCC(N)=O)NC(=O)[C@@H](NC(=O)[C@H](C)NC(=O)[C@H](Cc1ccccc1)NC(=O)[C@H](Cc1c[nH]c2ccccc12)NC(=O)[C@H](CCC(N)=O)NC(=O)[C@H](C)NC(=O)[C@H](CCCN)NC(=O)[C@@H](NC(=O)[C@@H](N)Cc1ccccc1)[C@@H](C)O)[C@@H](C)CC)[C@@H](C)CC)[C@@H](C)O)[C@@H](C)CC)C(=O)N[C@@H](CC(N)=O)C(=O)N[C@@H](CC(N)=O)C(=O)N[C@@H](Cc1ccc(O)cc1)C(=O)N[C@@H](CCCN)C(=O)N[C@@H](Cc1c[nH]c2ccccc12)C(=O)N[C@@H](CCCN)C(=O)O (H-FT[Orn]AQWFAIQHISP[Orn]TIAM[Orn]AINNY[Orn]W[Orn]-OH)
- MIC (Pseudomonas sp.): 25 µM
- Retention_time [1]: 10.8 min
- half-life [2]: > 8 h
- Activity [3]: 11%
- IC50 (MRC5): > 300 µM
- MIC (Acinetobacter baumannii [4]): > 100 µM
- MIC (Salmonella enterica): > 100 µM
- MIC (Escherichia coli [5]): 25 µM (≈ 82.4 µg/mL)
- MIC (Shigella flexneri): 50 µM

Structure (SMILES): CC[C@H](C)[C@H](NC(=O)[C@H](C)NC(=O)[C@H](CCCN)NC(=O)[C@H](CCSC)NC(=O)[C@H](C)NC(=O)[C@@H](NC(=O)[C@@H](NC(=O)[C@H](CCCN)NC(=O)[C@@H]1CCCN1C(=O)[C@H](CO)NC(=O)[C@@H](NC(=O)[C@H](Cc1c[nH]cn1)NC(=O)[C@H](CCC(N)=O)NC(=O)[C@@H](NC(=O)[C@H](C)NC(=O)[C@H](Cc1ccccc1)NC(=O)[C@H](Cc1c[nH]c2ccccc12)NC(=O)[C@H](CCC(N)=O)NC(=O)[C@H](C)NC(=O)[C@H](CCCN)NC(=O)[C@@H](NC(=O)[C@H](Cc1ccccc1)NC(=O)[C@H]1CCCN1C(=O)[C@H](N)CCCN)[C@@H](C)O)[C@@H](C)CC)[C@@H](C)CC)[C@@H](C)O)[C@@H](C)CC)C(=O)N[C@@H](CC(N)=O)C(=O)N[C@@H](CC(N)=O)C(=O)N[C@@H](Cc1ccc(O)cc1)C(=O)N[C@@H](CCCN)C(=O)N[C@@H](Cc1c[nH]c2ccccc12)C(=O)N[C@@H](CCCN)C(=O)O
- MIC (Pseudomonas sp.): 1.56 µM
- Retention_time [1]: 10.8 min
- MIC (Acinetobacter baumannii [6]): 0.78 µM
- Activity (Cell membrane [7]): Active
- MIC (Acinetobacter baumannii [8]): 0.78 µM
- MIC (Salmonella typhimurium [9]): 25 µM
- MIC (Acinetobacter baumannii [10]): 6.25 µM
- half-life [2]: > 8 h
- Activity [3]: 3.6%
- IC50 (MRC5): 170 µM
- MIC (Acinetobacter baumannii [4]): 6.25 µM (≈ 21.9 µg/mL)
- MIC (Pseudomonas aeruginosa [11]): 100 µM
- MIC (Escherichia coli [12]): 6.25 µM
- Activity (Cell membrane [13]): Active
- MIC (Acinetobacter baumannii [14]): 1.56 µM
- MIC (Salmonella enterica): 25 µM
- MIC (Escherichia coli [5]): 3.13 µM (≈ 11 µg/mL)
- MIC (Shigella flexneri): 6.25 µM
- MIC (Escherichia coli [15]): 3.13 µM
- MIC (Salmonella typhimurium [16]): 25 µM
- MIC (Pseudomonas aeruginosa [17]): 25 µM

Structure (SMILES): CC[C@H](C)[C@H](NC(=O)[C@H](C)NC(=O)[C@H](CCCN)NC(=O)[C@H](CCSC)NC(=O)[C@H](C)NC(=O)[C@@H](NC(=O)[C@@H](NC(=O)[C@H](CCCN)NC(=O)[C@@H]1CCCN1C(=O)[C@H](CO)NC(=O)[C@@H](NC(=O)[C@H](Cc1c[nH]cn1)NC(=O)[C@H](CCC(N)=O)NC(=O)[C@@H](NC(=O)[C@H](C)NC(=O)[C@H](Cc1ccccc1)NC(=O)[C@H](Cc1c[nH]c2ccccc12)NC(=O)[C@H](CCC(N)=O)NC(=O)[C@H](C)NC(=O)[C@H](CCCN)NC(=O)[C@@H](NC(=O)[C@H](Cc1ccccc1)NC(=O)[C@H]1CCCN1C(=O)[C@@H](N)CCCN)[C@@H](C)O)[C@@H](C)CC)[C@@H](C)CC)[C@@H](C)O)[C@@H](C)CC)C(=O)N[C@@H](CC(N)=O)C(=O)N[C@@H](CC(N)=O)C(=O)N[C@@H](Cc1ccc(O)cc1)C(=O)N[C@@H](CCCN)C(=O)N[C@@H](Cc1c[nH]c2ccccc12)C(=O)N[C@@H](CCCN)C(=O)O
- MIC (Pseudomonas sp.): 1.56 µM
- Retention_time [1]: 10.9 min
- MIC (Acinetobacter baumannii [6]): 0.78 µM
- Activity (Cell membrane [7]): Active
- MIC (Acinetobacter baumannii [8]): 1.56 µM
- MIC (Salmonella typhimurium [9]): 25 µM
- MIC (Acinetobacter baumannii [10]): 12.5 µM
- half-life [2]: > 8 h
- Activity [3]: 1.1%
- IC50 (MRC5): 230 µM
- MIC (Acinetobacter baumannii [4]): 12.5 µM (≈ 43.8 µg/mL)
- MIC (Pseudomonas aeruginosa [11]): 25 µM
- MIC (Escherichia coli [12]): 25 µM
- Activity (Cell membrane [13]): Active
- MIC (Acinetobacter baumannii [14]): 3.13 µM
- MIC (Salmonella enterica): 50 µM
- MIC (Escherichia coli [5]): 3.13 µM (≈ 11 µg/mL)
- MIC (Shigella flexneri): 50 µM
- MIC (Escherichia coli [15]): 6.25 µM
- MIC (Salmonella typhimurium [16]): 25 µM
- MIC (Pseudomonas aeruginosa [17]): > 100 µM
